Data as given in ChEMBL document CHEMBL5036324 (J Med Chem, 2021).
Calls of active or inactive are those of the source. The rule behind the calls is not given here.

Legend:
[1] = target: T1, TLR7 and TLR8 (Homo sapiens) (UniProt Q9NYK1+Q9NR97); experiment: Agonist activity at human TLR7/8 expressed in human PBMC cells assessed as induction of IL-1beta production at 0.1 to 32 ug/ml incubated for 12 hrs by multiplexed immunoassay; format: cell-based; conditions: filed as agonist, dose 0.1-32 µg/ml
Outline: (§1)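 Healthy-volunteer PBMCs from a single donor were isolated by Ficoll−Hypaque gradient and plated at 2.0 × 10⁶ cells/mL. They were stimulated for 12 h with escalating compound concentrations. Supernatants were assayed in duplicate on a 41-analyte magnetic bead cytokine/chemokine panel read by Luminex. EC_max is the concentration giving maximal cytokine induction.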

[2] = target: T1, TLR7 and TLR8 (Homo sapiens); experiment: Agonist activity at human TLR7/8 expressed in human PBMC cells assessed as induction of IL-8 production at 0.1 to 32 ug/ml incubated for 12 hrs by multiplexed immunoassay; format: cell-based; conditions: filed as agonist, dose 0.1-32 µg/ml; outline: as §1
[3] = target: T1, TLR7 and TLR8 (Homo sapiens); experiment: Agonist activity at human TLR7/8 expressed in human PBMC cells assessed as induction of IL-12 production at 0.1 to 32 ug/ml incubated for 12 hrs by multiplexed immunoassay; format: cell-based; conditions: filed as agonist, dose 0.1-32 µg/ml; outline: as §1
[4] = target: T1, TLR7 and TLR8 (Homo sapiens); experiment: Agonist activity at human TLR7/8 expressed in human PBMC cells assessed as induction of MIP-1alpha production at 0.1 to 32 ug/ml incubated for 12 hrs by multiplexed immunoassay; format: cell-based; conditions: filed as agonist, dose 0.1-32 µg/ml; outline: as §1
[5] = Toxicity in BALB/c mouse implanted with mouse CT26 cells assessed as decrease in body weight at 25 ug, ip administered once a week in presence of anti-PD-1 antibodies for 23 days; format: organism-based; conditions: in vivo, 552 h, dose 25 µg, time 23 day
Outline: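 CT26 subcutaneous tumor-bearing BALB/c mice (n = 5) were treated from 100 mm³ tumor volume. TLR7/8 agonist was given ip once weekly, alone or with anti-PD-1 antibody (200 μg ip, twice weekly). Body weight was tracked over the treatment period and reported as mean ± SEM.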

[6] = Subacute toxicity in BALB/c mouse assessed as body weight loss at 1.73 g, ip administered as single dose; format: organism-based; conditions: in vivo
Outline: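 Subacute study in BALB/c mice, with treated and control groups. Body weight was recorded every day. Spleens were weighed and photographed, and tissues were examined by H&E staining.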

[7] = target: T1, TLR7 and TLR8 (Homo sapiens); experiment: Agonist activity at human TLR7/8 expressed in human PBMC cells assessed as induction of IL-1beta production by measuring concentration required to induce maximal response incubated for 12 hrs by multiplexed immunoassay; format: cell-based; conditions: filed as agonist; outline: as §1
[8] = target: T1, TLR7 and TLR8 (Homo sapiens); experiment: Agonist activity at human TLR7/8 expressed in human PBMC cells assessed as induction of IL-8 production by measuring concentration required to induce maximal response incubated for 12 hrs by multiplexed immunoassay; format: cell-based; conditions: filed as agonist; outline: as §1
[9] = target: T1, TLR7 and TLR8 (Homo sapiens); experiment: Agonist activity at human TLR7/8 expressed in human PBMC cells assessed as induction of IL-10 production by measuring concentration required to induce maximal response incubated for 12 hrs by multiplexed immunoassay; format: cell-based; conditions: filed as agonist; outline: as §1
[10] = target: T1, TLR7 and TLR8 (Homo sapiens); experiment: Agonist activity at human TLR7/8 expressed in human PBMC cells assessed as induction of IL-12p40 production by measuring concentration required to induce maximal response incubated for 12 hrs by multiplexed immunoassay; format: cell-based; conditions: filed as agonist; outline: as §1
CT26 [11] = experiment: Antitumor activity against mouse CT26 cells implanted in BALB/c mouse assessed as reduction in tumor size at 25 ug, ip administered once a week in presence of anti-PD-1 antibodies and measured every 3 days for 23 days; format: functional, organism-based; conditions: dose 25.0 µg, time 23.0 day
Outline: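 Subcutaneous CT26 tumours were grown in BALB/c mice, with cells cultured in DMEM/10% FBS. At a mean tumour size of 100 mm³, mice were randomised (n = 5/group). Agonist was given ip once weekly; anti-PD-1 or IgG isotype was given ip at 200 μg twice weekly. Tumour volume (V = 1/2ab²) was measured every 3 days. Mice were euthanised at 2000 mm³.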

CT26 [12] = experiment: Synergistic antitumor activity against mouse CT26 cells implanted in BALB/c mouse assessed as suppression of tumor growth at 12.5 ug, ip administered once a week in presence of anti-PD-1 antibodies and measured every 3 days for 23 days; format: functional, organism-based; conditions: dose 12.5 µg, time 23.0 day
[13] = Toxicity in BALB/c mouse implanted with mouse CT26 cells assessed as decrease in body weight at 0.9 g, ip administered on day 4; format: organism-based; conditions: in vivo
Outline: (§2)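 CT26 cells were grown in DMEM with 10% FBS at 37 °C, 5% CO2, and implanted subcutaneously in BALB/c mice. At a mean tumor volume of 100 mm³, mice were randomized (n = 5 per group). The TLR7/8 agonist was given ip at 25 μg once weekly, with or without anti-PD-1 antibody at 200 μg ip twice weekly. Body weight was tracked over time.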

[14] = Toxicity in BALB/c mouse implanted with mouse CT26 cells assessed as decrease in body weight at 1.2 g, ip administered on day 4 in combination with anti-PD-1 antibodies; format: organism-based; conditions: in vivo; outline: as §2
CT26 [15] = experiment: Antitumor activity against mouse CT26 cells implanted in BALB/c mouse assessed as fold increase in infiltration of CD11c+ in tumor cells at 25 ug, ip administered once a week for 23 days by flow cytometry analysis relative to R848; format: functional; conditions: dose 25 µg; time 23 day
Outline: (§3)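 CT26-bearing BALB/c mice (n = 5) were treated ip once weekly with agonist, alone or with anti-PD-1 (200 μg, twice weekly). Tumours were harvested 23 days after implantation, enzymatically and mechanically dissociated into single cells, and stained for surface markers plus intracellular FoxP3 after fixation/permeabilisation. Cells were gated within CD45⁺ for CD11c⁺ DCs, CD11b⁺F4/80⁺MHCII⁺ (M1), CD206⁺ (M2), CD3/CD4/CD8, and CD4⁺CD25⁺FoxP3⁺ Treg, then analysed by flow cytometry.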

CT26 [16] = experiment: Antitumor immunity against mouse CT26 cells implanted in BALB/c mouse assessed as increase in M1 to M2 like TAM ratio at 25 ug, ip administered once a week for 23 days by flow cytometry analysis; format: functional, organism-based; conditions: dose 25.0 µg, time 23.0 day; outline: as §3
CT26 [17] = experiment: Antitumor immunity against mouse CT26 cells implanted in BALB/c mouse assessed as increase in infiltration of CD8+ T cytotoxic lymphocytes at 25 ug, ip administered once a week for 23 days by flow cytometry analysis; format: functional, organism-based; conditions: dose 25.0 µg, time 23.0 day; outline: as §3
hERG (KCNH2) = hERG (KCNH2) (Homo sapiens, UniProt Q12809); experiment: Inhibition of hERG expressed in HEK293 cells at 3 uM relative to control; format: cell-based; conditions: HEK293 cells expressing hERG
CT26 [18] = experiment: Antitumor immunity against mouse CT26 cells implanted in BALB/c mouse assessed as increase in M1 to M2 like TAM ratio at 25 ug, ip administered once a week with anti-PD-1 antibodies for 23 days by flow cytometry analysis; format: functional, organism-based; conditions: dose 25.0 µg, time 23.0 day; outline: as §3
[19] = target: T1, TLR7 and TLR8 (Homo sapiens); experiment: Agonist activity at human TLR7/8 expressed in human PBMC cells assessed as induction of MCP-1 production by measuring concentration required to induce maximal response incubated for 12 hrs by multiplexed immunoassay; format: cell-based; conditions: filed as agonist; outline: as §1
CT26 [20] = experiment: Synergistic antitumor activity against mouse CT26 cells implanted in BALB/c mouse assessed as reduction in tumor size at 25 ug, ip administered once a week in presence of anti-PD-1 antibodies and measured every 3 days for 23 days; format: functional, organism-based; conditions: dose 25.0 µg, time 23.0 day
CT26 [21] = experiment: Antitumor immunity against mouse CT26 cells implanted in BALB/c mouse assessed as increase in Teff/Treg ratio at 25 ug, ip administered once a week for 23 days by flow cytometry analysis; format: functional, organism-based; conditions: dose 25.0 µg, time 23.0 day; outline: as §3

Sequence of hERG (KCNH2) (Q12809 whole entry): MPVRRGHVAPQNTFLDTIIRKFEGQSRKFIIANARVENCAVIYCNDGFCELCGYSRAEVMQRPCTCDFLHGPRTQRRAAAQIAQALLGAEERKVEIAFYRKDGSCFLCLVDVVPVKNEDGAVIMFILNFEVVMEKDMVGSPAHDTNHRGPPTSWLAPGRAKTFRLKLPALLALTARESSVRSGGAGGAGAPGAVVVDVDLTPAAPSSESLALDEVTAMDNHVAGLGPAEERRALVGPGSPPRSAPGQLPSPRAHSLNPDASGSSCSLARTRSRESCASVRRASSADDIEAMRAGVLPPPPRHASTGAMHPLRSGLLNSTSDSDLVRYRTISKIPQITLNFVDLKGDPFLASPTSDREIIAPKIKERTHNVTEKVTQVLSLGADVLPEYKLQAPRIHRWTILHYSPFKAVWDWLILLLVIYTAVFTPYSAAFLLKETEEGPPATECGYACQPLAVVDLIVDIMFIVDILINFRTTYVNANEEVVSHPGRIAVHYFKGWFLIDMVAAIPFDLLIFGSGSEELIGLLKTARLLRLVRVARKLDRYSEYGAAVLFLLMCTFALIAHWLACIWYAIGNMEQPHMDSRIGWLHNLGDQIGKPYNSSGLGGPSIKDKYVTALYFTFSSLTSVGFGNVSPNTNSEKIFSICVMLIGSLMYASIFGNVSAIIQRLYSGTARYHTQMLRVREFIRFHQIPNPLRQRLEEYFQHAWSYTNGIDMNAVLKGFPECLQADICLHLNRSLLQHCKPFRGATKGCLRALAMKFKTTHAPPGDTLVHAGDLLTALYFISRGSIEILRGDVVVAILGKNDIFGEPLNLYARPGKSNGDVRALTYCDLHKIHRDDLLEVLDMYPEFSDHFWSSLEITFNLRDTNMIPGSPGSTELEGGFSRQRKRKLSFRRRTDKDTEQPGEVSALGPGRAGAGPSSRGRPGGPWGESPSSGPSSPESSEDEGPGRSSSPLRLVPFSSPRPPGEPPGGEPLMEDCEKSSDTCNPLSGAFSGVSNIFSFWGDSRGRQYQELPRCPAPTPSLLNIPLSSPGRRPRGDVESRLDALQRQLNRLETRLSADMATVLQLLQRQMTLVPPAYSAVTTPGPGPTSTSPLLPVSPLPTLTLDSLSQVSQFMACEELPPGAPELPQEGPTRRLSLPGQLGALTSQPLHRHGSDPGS
T1 sequence (Q9NR97 whole entry, looked up): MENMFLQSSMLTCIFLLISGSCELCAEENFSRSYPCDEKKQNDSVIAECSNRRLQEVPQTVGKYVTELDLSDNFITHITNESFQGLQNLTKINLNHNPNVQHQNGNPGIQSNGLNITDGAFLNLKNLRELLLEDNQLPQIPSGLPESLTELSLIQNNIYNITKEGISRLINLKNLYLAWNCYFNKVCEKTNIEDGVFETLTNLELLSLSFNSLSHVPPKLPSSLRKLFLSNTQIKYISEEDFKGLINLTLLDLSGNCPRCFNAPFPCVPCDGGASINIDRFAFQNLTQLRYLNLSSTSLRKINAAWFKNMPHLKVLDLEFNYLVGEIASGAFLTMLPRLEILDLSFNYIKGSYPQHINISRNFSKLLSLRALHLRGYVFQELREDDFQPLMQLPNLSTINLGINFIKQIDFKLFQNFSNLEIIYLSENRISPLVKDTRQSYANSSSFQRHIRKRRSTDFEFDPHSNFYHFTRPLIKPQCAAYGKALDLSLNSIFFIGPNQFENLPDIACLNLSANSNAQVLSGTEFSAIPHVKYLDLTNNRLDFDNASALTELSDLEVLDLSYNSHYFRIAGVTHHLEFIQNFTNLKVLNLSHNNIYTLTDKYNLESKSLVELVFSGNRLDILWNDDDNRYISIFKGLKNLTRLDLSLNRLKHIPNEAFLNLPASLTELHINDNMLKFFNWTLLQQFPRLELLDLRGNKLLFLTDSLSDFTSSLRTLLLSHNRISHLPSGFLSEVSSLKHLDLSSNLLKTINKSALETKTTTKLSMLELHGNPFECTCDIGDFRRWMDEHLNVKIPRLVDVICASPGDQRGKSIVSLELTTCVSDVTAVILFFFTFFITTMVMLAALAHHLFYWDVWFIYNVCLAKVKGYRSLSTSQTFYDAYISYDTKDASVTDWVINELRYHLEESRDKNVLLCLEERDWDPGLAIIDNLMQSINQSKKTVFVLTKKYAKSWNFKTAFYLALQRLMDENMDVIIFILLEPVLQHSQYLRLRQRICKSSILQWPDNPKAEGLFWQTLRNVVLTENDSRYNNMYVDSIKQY
T1 sequence (Q9NYK1 whole entry, looked up): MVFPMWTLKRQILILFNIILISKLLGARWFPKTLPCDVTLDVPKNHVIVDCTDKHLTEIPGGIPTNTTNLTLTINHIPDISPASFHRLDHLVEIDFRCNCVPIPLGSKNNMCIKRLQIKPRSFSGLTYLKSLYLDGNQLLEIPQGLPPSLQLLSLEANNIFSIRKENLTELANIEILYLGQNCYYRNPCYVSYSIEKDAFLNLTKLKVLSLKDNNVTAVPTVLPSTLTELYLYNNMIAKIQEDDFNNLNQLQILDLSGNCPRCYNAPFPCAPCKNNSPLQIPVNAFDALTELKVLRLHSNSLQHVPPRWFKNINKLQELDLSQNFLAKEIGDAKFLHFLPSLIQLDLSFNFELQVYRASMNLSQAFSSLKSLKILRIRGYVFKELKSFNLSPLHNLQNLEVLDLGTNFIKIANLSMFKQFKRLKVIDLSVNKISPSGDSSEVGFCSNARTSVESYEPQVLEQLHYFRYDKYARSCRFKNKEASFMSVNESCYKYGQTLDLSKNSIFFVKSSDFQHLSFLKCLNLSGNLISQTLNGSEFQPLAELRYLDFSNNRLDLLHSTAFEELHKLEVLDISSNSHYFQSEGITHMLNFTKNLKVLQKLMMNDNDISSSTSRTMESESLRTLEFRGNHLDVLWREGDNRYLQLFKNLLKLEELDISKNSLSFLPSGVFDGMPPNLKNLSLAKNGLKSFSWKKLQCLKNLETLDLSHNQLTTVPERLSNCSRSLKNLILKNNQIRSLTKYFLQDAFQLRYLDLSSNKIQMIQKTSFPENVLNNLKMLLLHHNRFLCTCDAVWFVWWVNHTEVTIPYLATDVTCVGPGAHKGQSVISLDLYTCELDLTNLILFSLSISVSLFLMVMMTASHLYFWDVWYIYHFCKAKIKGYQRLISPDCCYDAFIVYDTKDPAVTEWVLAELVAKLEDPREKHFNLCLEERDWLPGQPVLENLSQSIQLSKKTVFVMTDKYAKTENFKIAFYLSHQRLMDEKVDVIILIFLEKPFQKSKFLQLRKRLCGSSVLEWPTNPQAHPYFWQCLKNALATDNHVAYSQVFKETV

Structure (SMILES): COCCNc1nc(N)nc2ccc(Cc3ccc(CN(C)C)cc3)nc12
- Activity [1]: Active
- Activity [2]: Active
- Activity [3]: Active
- Activity [4]: Active
- Activity [5]: Non-Toxic
- Activity [6]: Toxic

Structure (SMILES): CCCCNc1nc(N)nc2ccc(Cc3ccc(CN(C)C)cc3)nc12
- ECmax [7]: 0.1 µg/mL
- ECmax [8]: 0.1 µg/mL
- ECmax [9]: 0.1 µg/mL
- ECmax [10]: 0.1 µg/mL
- Activity (CT26 [11]): Active
- Activity (CT26 [12]): Active
- Activity [13]: Toxic
- Activity [14]: Toxic
- fold change (FC) (CT26 [15]): 2
- Activity (CT26 [16]): Active
- Activity (CT26 [17]): Active
- inhibition at 3 µM (hERG (KCNH2)): 63.2%
- Activity (CT26 [18]): Active
- ECmax [19]: 0.1 µg/mL
- Activity (CT26 [20]): inactive
- Activity (CT26 [21]): Active
